Legend:
[1] = folding enthalpy; higher = less favourable; fluorescence melt of hairpins on a sequencing array, two-state fit; settings: sodium 0.088 M
How it was run: (§1)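 Library hairpins on a sequenced MiSeq flow cell carried annealed Cy3 and quencher oligos, and their Cy3 fluorescence was imaged in 50 mM Na-HEPES pH 8.0 with 25 mM NaCl, in 2.5 °C steps up to 60 °C. Signals were normalised to Cy3 before quenching and to control constructs. Melting temperature and folding enthalpy were obtained from bootstrapped two-state fits, combined by inverse-variance weighting across four replicates, and the fitted temperatures were then raised by 9.35 °C to match UV melts.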

[2] = melting temperature; fluorescence melt of hairpins on a sequencing array, two-state fit, raised by 9.35 °C to match UV melts; settings: sodium 0.088 M
How it was run: as §1

| Sequence | folding enthalpy [1] | Tm [2] |
| --- | --- | --- |
| GATCGTAGACACGATC ((((((....)))))) | -39.8 kcal/mol | 54.2 °C |
| GATCGTAGATACGATC ((((((....)))))) | -32.3 kcal/mol | 55.1 °C |
| GATCGTAGCACGATC ((((((...)))))) | -34.8 kcal/mol | 56.5 °C |
| GATCGTAGGAACGATC ((((((....)))))) | -30.9 kcal/mol | 52.4 °C |
| GATCGTAGGCACGATC ((((((....)))))) | -37 kcal/mol | 54.2 °C |
| GATCGTAGGGACGATC ((((((....)))))) | -31.6 kcal/mol | 56 °C |
| GATCGTAGTACGATC ((((((...)))))) | -29.6 kcal/mol | 54.7 °C |
| GATCGTCAAACGATC ((((((...)))))) | -31.7 kcal/mol | 52.1 °C |
| GATCGTCAACACGATC ((((((....)))))) | -32.9 kcal/mol | 51.5 °C |
| GATCGTCATAACGATC ((((((....)))))) | -38.8 kcal/mol | 55 °C |
| GATCGTCCAAACGATC ((((((....)))))) | -42.7 kcal/mol | 55.2 °C |
| GATCGTCCCGACGATC ((((((....)))))) | -43.2 kcal/mol | 59.8 °C |
| GATCGTCCTAACGATC ((((((....)))))) | -40.4 kcal/mol | 55.5 °C |
| GATCGTCCTTACGATC ((((((....)))))) | -40.7 kcal/mol | 53.8 °C |
| GATCGTCTAGACGATC ((((((....)))))) | -37.2 kcal/mol | 59.7 °C |
| GATCGTCTGAACGATC ((((((....)))))) | -39.6 kcal/mol | 55.6 °C |
| GATCGTGAAGACGATC ((((((....)))))) | -31.5 kcal/mol | 57 °C |
| GATCGTGACCACGATC ((((((....)))))) | -38.7 kcal/mol | 61.3 °C |

| Sequence | folding enthalpy [1] | Tm [2] |
| --- | --- | --- |
| GATCGTGACTACGATC ((((((....)))))) | -43.8 kcal/mol | 61.2 °C |
| GATCGTGAGACGATC ((((((...)))))) | -33.8 kcal/mol | 54 °C |
| GATCGTGAGGACGATC ((((((....)))))) | -34.1 kcal/mol | 53.5 °C |
| GATCGTGATCACGATC ((((((....)))))) | -53 kcal/mol | 58.2 °C |
| GATCGTGCAACGATC ((((((...)))))) | -41 kcal/mol | 67.8 °C |
| GATCGTGCCAACGATC ((((((....)))))) | -29.7 kcal/mol | 66.6 °C |
| GATCGTGCGCACGATC ((((((....)))))) | -51.2 kcal/mol | 64.6 °C |
| GATCGTGGAAACGATC ((((((....)))))) | -32.5 kcal/mol | 61 °C |
| GATCGTGGCCACGATC ((((((....)))))) | -62.6 kcal/mol | 62.5 °C |
| GATCGTGGCTACGATC ((((((....)))))) | -39.3 kcal/mol | 59 °C |
| GATCGTGGGCACGATC ((((((....)))))) | -40.1 kcal/mol | 56.8 °C |
| GATCGTGGGTACGATC ((((((....)))))) | -37.6 kcal/mol | 55.3 °C |
| GATCGTGGTACGATC ((((((...)))))) | -34.7 kcal/mol | 58.2 °C |
| GATCGTGGTTACGATC ((((((....)))))) | -40.3 kcal/mol | 58.3 °C |
| GATCGTGTAACGATC ((((((...)))))) | -48.1 kcal/mol | 63.5 °C |
| GATCGTGTATACGATC ((((((....)))))) | -46 kcal/mol | 62.1 °C |
| GATCGTGTCCACGATC ((((((....)))))) | -45.8 kcal/mol | 60.3 °C |
| GATCGTGTTACGATC ((((((...)))))) | -35.6 kcal/mol | 56.9 °C |
